# Screening results: PubChem BioAssay, Broad Institute
# Sampled rows, rich in hits. Any-hit rate of the full collection: about 2.9%.
# CDK5 p35 inh: blocks human CDK5/p35 kinase activity | Q00535+Q15078 | Recombinant CDK5/p35, ADP-Glo luminescence, 60 min | inhibition, % at 10 µM | 330,000 tested, 0.01% active | AID 488839;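 active = highest replicate inhibition of at least 50% and at least 75% of replicates reaching 50%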
# Target sequence (Q00535 whole entry, looked up): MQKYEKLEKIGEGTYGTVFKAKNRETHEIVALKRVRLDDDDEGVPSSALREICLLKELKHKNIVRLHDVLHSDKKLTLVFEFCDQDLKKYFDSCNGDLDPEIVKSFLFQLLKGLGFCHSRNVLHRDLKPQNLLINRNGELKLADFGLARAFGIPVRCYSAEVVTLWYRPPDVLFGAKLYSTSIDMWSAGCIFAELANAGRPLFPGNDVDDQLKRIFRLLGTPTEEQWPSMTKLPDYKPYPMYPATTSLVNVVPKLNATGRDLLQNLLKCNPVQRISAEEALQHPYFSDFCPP
# Target sequence (Q15078 whole entry, looked up): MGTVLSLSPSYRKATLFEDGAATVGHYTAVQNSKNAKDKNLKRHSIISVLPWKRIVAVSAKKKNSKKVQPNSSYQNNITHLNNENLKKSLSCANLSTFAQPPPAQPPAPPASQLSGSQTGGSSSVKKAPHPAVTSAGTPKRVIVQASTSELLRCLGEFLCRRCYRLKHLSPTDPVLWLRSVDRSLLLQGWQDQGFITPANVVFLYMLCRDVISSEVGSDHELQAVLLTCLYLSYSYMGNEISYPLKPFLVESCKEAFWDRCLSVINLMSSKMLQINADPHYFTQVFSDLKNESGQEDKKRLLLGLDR
# Cneo AK release: Cryptococcus neoformans lysis via adenylate kinase release | C. neoformans lysis, adenylate kinase release luminescence, 4 h; normalised: neutral wells 0, clomiphene wells 100 | lysis activity, % at 15 µM | 360,000 tested, 0.2% active | AID 651654;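 active = mean lysis activity across replicates of at least 80%, whatever share of replicates individually reach that level; inactive = mean lysis activity below 80%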
#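 Material: C. neoformans cells; Schedule: 4 h static compound exposure, 37 °C, read 1 h post-reagent; Measured by: adenylate kinase release luminescence; Read-out: signal increase indicating cell lysis; Controls: Clomiphene as positive lysis control.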
# INS-1E GSIS act: primary screen for activators of insulin secretion dependent on glucose, INS-1E cells, GLuc reporter luminescence. INS-1E GLuc reporter insulin secretion, 2-3 h. activation, % at 16.6 µM. 370,000 tested, 0.61% active;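 active = lowest replicate activation of at least 40%, so every replicate reaches that level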
# dFosB act: mouse delta FosB homodimer activation. P13346. purified delta FosB, TAMRA-CDK5 oligo fluorescence polarization; percent of positive-control signal above neutral wells. activation, % at 25 µM. 340,000 tested, 0.99% active. AID 493131;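 active = mean activation above about 17%, with every replicate also reaching it, limit read from the data, passing the limit was not always enough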
# PAX8 inh HTS: PAX8 transcriptional activity inhibition; AID 652154; RMG-I TPO-luciferase reporter, SteadyGlo, 24 h; inhibition, % at 12.6 µM; 360,000 tested, 1.2% active;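 active = mean replicate inhibition at least 60% with every replicate also reaching 60%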;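 note: luciferase light reporting Pax8 driven TPO promoter activity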
# HIV Env fusion: inhibitors of HIV Env-mediated cell fusion. HeLa-JRFL Env/CEM21 cell fusion, luciferase. inhibition, % at 12.3 µM. 360,000 tested, 1.1% active. AID 651610;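 active = mean replicate inhibition score of at least 50 and every replicate individually at or above 50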
# Numbers stand for hits; – = inactive; ? = inconclusive; · = not tested or not shown; [ ] = another dose, or the depositor's remark.
SMILES,CDK5 p35 inh,Cneo AK release,INS-1E GSIS act,dFosB act,PAX8 inh HTS,HIV Env fusion
C[C@H](CO)N1C[C@H](C)[C@H](CN(C)S(=O)(=O)c2cn(C)cn2)Oc2cc(C3=CCCC3)ccc2S1(=O)=O,·,–,–,·,–,–
CC(NC(=O)CCn1ccc2cc(S(=O)(=O)N3CCCC3)ccc21)c1ccccc1 (stereo not given),–,–,–,–,–,56.6
COc1ccc(S(=O)(=O)N[C@H]2C=C[C@@H](CC(=O)NCCc3ccccc3)O[C@H]2CO)cc1,·,–,–,·,–,–
COC(=O)C1(C(=O)OC)C[C@H](c2ccc(OC)cc2)N(Cc2ccccc2OC)[C@@H]1c1ccccc1,·,·,–,·,–,84.7
Cc1cccc(NC(=O)Nc2ccc3c(c2)C(=O)N(C)[C@H]2CC[C@H](CC(=O)O)O[C@@H]2CO3)c1,·,–,–,·,–,–
CN1c2ccc(-c3ccccc3)cc2[C@H]2[C@H](CCN2C(=O)Cc2ccccc2)[C@H]1CO,·,–,–,·,–,·
CCOc1ccc(-n2nnnc2-c2nc3ccccc3s2)cc1,–,·,90.0,–,–,–
Cc1ccccc1Nc1nc(N)nc(CN(C)c2ccccc2)n1,–,–,·,–,·,·
Cc1ccccc1Nc1nc(N)nc(CCl)n1,–,–,·,–,102,–
Cn1c(SCc2nnc3n2CCCCC3)nc2ccccc21,–,–,66,–,·,–
Cc1nnc(Sc2cc(NCCO)c([N+](=O)[O-])c3nonc23)s1,–,·,–,–,–,–
C[C@H](CO)N1C[C@H](C)[C@H](CN(C)S(=O)(=O)c2cn(C)cn2)Oc2ncc(C#Cc3ccc(F)cc3)cc2C1=O,·,–,–,·,·,–
COc1ccc(-c2ccccc2[C@@H]2[C@H](C#N)N(C(=O)C3CC3)[C@H]2CO)cc1,·,·,–,·,–,·
O=C1[C@H]2[C@@H](c3ccc(F)cc3)N3C(=O)N(c4cccc(Cl)c4)C(=O)[C@@]3(Cc3ccc(Cl)cc3)[C@H]2C(=O)N1C1CCCCC1,–,–,–,–,–,99
Cc1cc(C(=O)Nc2cccc3c2O[C@H](CN(C)CC2CCCCC2)[C@H](C)CN([C@@H](C)CO)C3=O)n(C)n1,·,–,–,·,–,–
CC1Nc2ncnc(N3CCc4ccccc4C3)c2N(Cc2ccc(Cl)cc2)C1=O (stereo not given),–,–,73.8,?,·,·
Cc1nc2c(-c3ccc(Cl)cc3)c(C)[nH]n2c(=O)c1Cc1ccccc1,–,·,–,–,61.6,57.1
CC(=C/c1ccccc1)/C=N/n1c(C)n[nH]c1=S,–,–,–,–,–,59
CS(=O)(=O)N1CCN(c2ccccc2NC(=O)c2ccco2)CC1,–,–,42,–,·,·
C=C1C(=O)C23CCC4C(C)(C(=O)OC)CCCC4(C)C2CCC1(O)C3 (stereo not given),–,·,·,–,134,–
COc1ccc(C#Cc2ccc3c(c2)O[C@H](CN(C)C(=O)CN2CCOCC2)[C@H](C)CN([C@@H](C)CO)S3(=O)=O)cc1,·,–,–,·,–,–
COc1ccc([C@@H]2[C@@H]3C(=O)N(C(C)(C)C)C(=O)[C@@H]3[C@]3(Cc4ccccc4)C(=O)N(c4cccc(Cl)c4)C(=O)N23)cc1,–,–,·,–,–,80
CCCCCCCCCCCCCCC(O)C[N+](C)(CCO)CCO (stereo not given),–,·,295,–,·,–
CNC[C@H]1OCCCC[C@H](C)Oc2ccc(NC(=O)Cc3ccccc3)cc2C(=O)N([C@H](C)CO)C[C@@H]1C,·,108,–,·,–,–
O=C1CC(c2ccc(Cl)cc2)Oc2ccc(Cl)cc21 (stereo not given),–,–,–,–,–,–
SMILES,CDK5 p35 inh,Cneo AK release,INS-1E GSIS act,dFosB act,PAX8 inh HTS,HIV Env fusion
C[C@H](CO)N1C[C@H](C)[C@H](CN(C)S(=O)(=O)c2ccc(F)cc2)Oc2cc(Br)ccc2S1(=O)=O,·,–,–,·,–,77[16.7 µM]
COc1cccc(S(=O)(=O)N(C)C[C@@H]2OCc3ccccc3-c3c(n(C)c4ccccc34)C(=O)N([C@H](C)CO)C[C@H]2C)c1,·,–,–,·,–,–
C[C@@H](O)C#Cc1cnc2c(c1)C(=O)N([C@@H](C)CO)C[C@H](C)[C@H](CN(C)C(=O)Nc1ccc(C(F)(F)F)cc1)O2,·,–,–,·,–,–
CCCCOC(=O)C[N+](C)(C)CCOC1CC2CCC1(C)C2(C)C (stereo not given),–,–,–,–,–,103
COc1ccc(CN(C)C[C@H]2Oc3ccc(NC(=O)CCCCCC(=O)Nc4ccccc4N)cc3C(=O)N([C@H](C)CO)C[C@H]2C)cc1,·,·,–,·,–,·
Nc1nc(Nc2ccccc2)sc1C(=O)c1ccccc1,82,–,–,–,–,–
Cc1nn(Cc2ccccc2)c(C)c1NC(=O)CSc1nc(C2CC2)nc2c1cnn2-c1ccccc1,–,–,·,–,·,–
C[C@@H]1CCCCO[C@H](CN(C)S(=O)(=O)c2ccc(Cl)cc2)[C@H](C)CN([C@H](C)CO)C(=O)c2cc(NS(=O)(=O)c3cccs3)ccc2O1,·,–,–,·,–,–
CN1c2ccc(Br)cc2[C@@H]2[C@@H](CCN2C(=O)Cc2cccnc2)[C@@H]1CO,·,90,–,·,–,·
COc1cccc(S(=O)(=O)N[C@@H]2CC[C@H](CCn3cc(-c4ccc(F)cc4)nn3)O[C@H]2CO)c1,·,–,–,·,–,–
Cn1cc(/C=C/c2cc[n+](C)cc2)c2cc(F)ccc21,–,–,·,–,·,·
C[C@@H]1CN([C@H](C)CO)C(=O)Cc2cc(NC(=O)Cc3ccccc3)ccc2O[C@H]1CN(C)S(=O)(=O)c1ccccc1,·,–,–,·,–,–
COc1cc2cnc(-c3ccccc3)c(-c3ccc(C(F)(F)F)cc3)c2cc1OC,–,–,–,–,–,84
COc1ccc(N(C)S(=O)(=O)c2cccc(C(=O)Nc3nc4ccccc4[nH]3)c2)cc1,–,–,–,–,–,–
O=C1[C@H]2[C@@H](c3ccc(F)cc3)N3C(=O)N(c4ccccc4)C(=O)[C@@]3(Cc3ccccc3)[C@H]2C(=O)N1C1CCCCC1,–,–,·,–,–,107.2
CN1C(=O)c2cc(NC(=O)c3cccc(F)c3)ccc2OC[C@@H]2O[C@H](CC(=O)Nc3ccccc3)CC[C@H]21,·,–,–,·,–,·
COC(=O)C[C@@H]1CC[C@H]2[C@@H](COc3ccc(NC(=O)c4ccccc4)cc3C(=O)N2C)O1,·,–,–,·,–,–
C/C=C/c1ccc2c(c1)O[C@H](CN(C)S(=O)(=O)c1ccccc1)[C@H](C)CN([C@@H](C)CO)S2(=O)=O,·,90,–,·,·,–
COc1ccc2c(c1)C(C)=CC(C)(C)N2S(=O)(=O)c1ccc(NC(C)=O)cc1,–,–,–,–,64,–
